ERAP1 HTS inh = blocks human ERAP1 aminopeptidase activity; Q9NZ08; recombinant ERAP1, Leu-AMC fluorescence, 60 min; inhibition, % at 10.7 µM; hit rate 0.15% among 340,000;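 active = mean replicate inhibition of at least 30%, or all replicates individually reaching that 30% level; inactive = mean below 30% and not every replicate reaching it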;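 note: 0% = neutral control wells and 100% = L-leucinethiol positive control wells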
F508del corr = CFTR F508del correction in bronchial cells; hit rate 0.36% among 350,000; CFBE cells, YFP halide quenching; stimulated with forskolin plus potentiator P3; % fluorescence drop versus neutral controls; activity (quench increase), % at 7.58 µM;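 active = mean added fluorescence quench of at least 8% versus neutral control, with both replicates also reaching 8%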;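 note: cells transiently co-express mutant CFTR-F508del with the halide-sensitive YFP; corrector assay measuring rescue of mutant channel to the surface after 24 h compound exposure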
SIRT5 block = blocks human SIRT5 desuccinylation of peptide. Q9NXA8. Purified SirT5, succinyl-peptide AMC, trypsin-coupled fluorescence. inhibition, % at 15 µM. hit rate 1.1% among 330,000; in the data active = inhibition above about 15%
S100A4 inh HTS = blocks human S100A4 binding to myosin IIA peptide; P26447; S100A4/TAMRA-MyoIIA peptide fluorescence polarization; hit rate 0.14% among 360,000; inhibition, % at 10.7 µM;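 active = mean inhibition of at least 70% across replicates, with every replicate also reaching that level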
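Assay system: human S100A4 monomer with TAMRA-labelled myosin IIA peptide / Buffer or medium: Calcium-containing HEPES buffer, pH 7.2 / Reagent: TAMRA-labelled myosin IIA heavy-chain peptide probe, 5 nM / Compound: one dose per compound / Timing: polarization read 5 min after assay mix addition, stable 5–60 min / Benchmarks: neutral control DMSO, positive control TFP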
rRNA inh HTS = selective bacterial rRNA inhibition in E. coli. E. coli WT GFP vs humanized-ribosome RFP mutants, fluorescence, 24 h; hits give low values; DMSO median 0, no signal -100. GFP signal change (wild-type ribosome), % (concentration not given with the values). hit rate 1.6% among 350,000;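 active = significant combined selectivity score with lowered wild-type GFP, culture density cut under 30%, mutant RFP and density less affected; inactive = any of these conditions unmet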
Numbers without * were called inactive; · = no result shown. Rows were chosen to be rich in hits. Some 3.1% of all compounds tested hit in one or more screens of this group.

SMILES	ERAP1 HTS inh	F508del corr	SIRT5 block	S100A4 inh HTS	rRNA inh HTS
COc1cc2c(c(OC)c1OC)-c1c(cc3c(c1OC)OCO3)[C@@H](OC(C)=O)[C@H](C)[C@H](C)C2	5	3	-1	3	-42*
O=C(O)c1c2c(nc3ccccc13)/C(=C/c1cccc([N+](=O)[O-])c1)CCC2	-3	0	97*	1	-1
O=C(O)c1ccc(N2C(=O)/C(=C/C=C/c3ccccc3)SC2=S)cc1	7	·	5	-10	2
CCOC(=O)c1ccc(-c2c(-c3cc(OC)c(OC)c(OC)c3)noc2C)cc1F	3	16*	·	-1	-9
Cc1ccc(S(=O)(=O)N[C@H]2CC[C@@H](CCn3cc(-c4cccnc4)nn3)O[C@@H]2CO)cc1	0	1	-2	0	0
O=C(c1ccc(F)cc1)N1CCCCN2[C@H](C1)[C@@H](c1ccc(-c3ccc(F)cc3)cc1)[C@@H]2CO	0	-4	4	4	·
C[C@@H]1CN([C@@H](C)CO)S(=O)(=O)c2ccc(C3=CCCCC3)cc2O[C@H]1CN(C)C(=O)Cc1ccccc1	0	-2	16*	-9	-7
O=C(C[C@H]1C[C@H]2c3cc(NC(=O)Nc4ccccc4F)ccc3O[C@H]2[C@@H](CO)O1)NCc1ccc(Oc2ccccc2)cc1	3	0	0	-1	-4
O=C(CSc1nc2[nH]ncc2c(=O)[nH]1)Nc1nccs1	-2	0	3	-2	18
COc1ccc(S(=O)(=O)Nc2ccc3c(c2)C(=O)N([C@H](C)CO)C[C@H](C)[C@H](CN(C)C(=O)Nc2ccc4c(c2)OCO4)OCCCC[C@H](C)O3)cc1	0	-1	17*	-3	-3
COC(=O)c1cc(-c2cccs2)nn1-c1ccccc1	0	1	-2	4	-29*
COc1ccc(-c2cn(CC[C@@H]3CC[C@H](NC(=O)NC(C)C)[C@H](CO)O3)nn2)cc1	4	0	-5	-13	1
OC(CN1CCNCC1)Cn1c2ccccc2c2ccccc21 (stereo unspecified)	-1	1	-3	4	6
O=C(O)c1ccccc1CSc1nc2ccccc2n1Cc1ccccc1C(=O)O	5	1	-1	-5	16
CCOC(=O)C1=C(N)Oc2cc(O)ccc2C1c1ccc([N+](=O)[O-])cc1 (stereo unspecified)	4	-2	-6	-29	-44*
CCc1ccc(/C=C2\C(=N)N3N=C(CC(=O)N4CCCCC4)SC3=NC2=O)cc1	3	0	0	-1	5
S=c1nccc(-c2cccs2)[nH]1	1	-1	15*	-1	9
NC(=S)NN=Cc1ccc(-c2ccc(S(=O)(=O)Nc3ncccn3)cc2)o1	2	-1	46*	-4	·
Cc1ccc(S(=O)(=O)Nc2ccc3c(c2)C(=O)N([C@H](C)CO)C[C@@H](C)[C@H](CN(C)S(=O)(=O)c2ccccc2)O3)cc1	3	-1	-3	-10	-4
COc1ccc(NC(=O)Nc2ccc3c(c2)C(=O)N([C@@H](C)CO)C[C@H](C)[C@H](CN(C)C(=O)NC(C)C)OCCCC[C@@H](C)O3)cc1	-3	-1	-8	-7	4
CCN(CC)CCCN=C1N[C@@H](c2cccc(C(F)(F)F)c2)C(C(=O)OC)=C(C)N1CC	61*	-1	·	3	10
C[C@@H]1CN([C@@H](C)CO)C(=O)c2cccc(NC(=O)CCCCCC(=O)Nc3ccccc3N)c2O[C@H]1CN(C)Cc1ccc(Oc2ccccc2)cc1	·	·	·	·	-1
NNC(=O)c1oc2nc(-c3ccco3)cc(-c3ccco3)c2c1N	-3	·	-3	-21	-14*
Cc1ccc(CNCC(=O)Nc2ccc(C)cc2Br)cc1	3	-1	0	2	-34
C(=N\Nc1nc2ccccc2[nH]1)/c1ccccn1	-1	0	1	-3	12

From PubChem BioAssay
